b-catenin transl – modulators of beta-catenin nuclear translocation, primary screen, imaging, HeLa cells, immunofluorescence, high-content; nuclear translocation activity, % at 5 µM; AID 1665, 2009; actives 0.3% (n = 190,000);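 active = nuclear translocation activity above 50% at 5 µM, with a well cell count of 50 or more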;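 also: per-cell ratio of nuclear to cytoplasmic median beta-catenin stain intensity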
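Test system: human HeLa cells, native beta-catenin. Compound dosing: 5 µM primary single dose, 0.1% DMSO, 0.02–20 µM confirmation series. Incubation: compound exposure 24 h at 37°C. Detection: beta-catenin immunostaining with DAPI counterstain, 20x imaging, 6 fields/well. Read-out basis: Nuclear/cytoplasmic beta-catenin signal ratio, % activation.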
MT stabilize HCS – microtubule stabilizers in HeLa cells, primary screen, imaging, high-content imaging; AID 2205, 2009; actives 0.83% (n = 200,000); % tubulin-high responders, % at 10 µM; HeLa tubulin immunostaining HCS, 24 h; share of cells brighter than vehicle mean+2SD;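 active = plate Z-score above 3 for both tubulin-high and condensed-nucleus cell shares, with cell loss under 80%, at 10 µM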;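 also: anti alpha tubulin signal scored within the nucleus-defined area of each cell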
Lmaj promast – Leishmania major promastigote growth inhibition, primary screen. Leishmania major promastigotes, resazurin fluorescence viability. actives 9% (n = 200,000). AID 1063, 2008. inhibition, % at 10 µM; in the data active = inhibition above about 50%;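 also: promastigotes grown with compound for 44 hours at 28 °C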
Dynein transport – inhibitors of GR-EGFP nuclear translocation, primary screen, dynein cargo transport inhibitor project, imaging, high-content, 3617.4 mouse cells; test concentration mostly 20 µM; stimulated with dexamethasone, 1 µM; hits give low values; z-score, hits read low; actives 0.47% (n = 220,000); AID 1381, 2008;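 active = plate z-score of nuclear minus cytoplasmic receptor signal below a set negative limit, without overly bright fluorescence or cell loss, cut at about -3.5 in these data, passing the limit was not always enough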;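 also: z-score of nuclear minus cytoplasmic ring GR-EGFP intensity difference per well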
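Buffer or medium – tet-free medium with charcoal-stripped serum · Signal – automated 10x imaging of fixed Hoechst-stained cells · Also added – dexamethasone agonist, 1.0 µM final, for 30 min · Incubation – induction 48 h, compound 1 h, agonist 30 min · Read-out – GR-EGFP nuclear translocation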
CHOP inh – inhibitors of CHOP promoter induction, primary screen, cell-based, unfolded protein response, luciferase reporter; CHO-K1 CHOP-promoter luciferase, tunicamycin-induced, 15-18 h; inhibition, % at 10 µM; actives 3.8% (n = 220,000); AID 2732, 2010;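 active = compounds that reduced the stress-induced luciferase reporter signal by more than about 70% of percent inhibition, limit read from the data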
Autophagy HCS – autophagy modulators in MEF cells, primary screen, imaging, high-content, MEF GFP-LC3; MEF GFP-LC3 puncta imaging; test concentration mostly 10 µM; calls only at 10 µM (by protocol); actives 0.98% (n = 190,000);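 active = percentage of spot-positive cells more than 3 SD above its plate mean, without a fluorescence outlier flag or 80% toxicity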
L major 1uM – Leishmania major promastigote growth inhibition, confirmation, 1 µM repeat of primary hits. shares compounds with Lmaj promast. L. major promastigote growth, resazurin fluorescence, 48 h. inhibition, % at 1 µM. actives 13% (n = 1,100). AID 1258, 2008;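 active = inhibition above about 50% in both repeat tests, limit read from the data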
Numbers stand for hits; – = inactive; · = not tested or not shown. Hits are enriched below; roughly 12% of the tested compounds scored in any of these assays.

SMILES	b-catenin transl	MT stabilize HCS	Lmaj promast	Dynein transport	CHOP inh	Autophagy HCS	L major 1uM
COc1cccc(C(=O)NC2CCN(C(=O)N3c4ccccc4Sc4ccccc43)CC2)c1	–	–	70.8	–	–	–	–
COc1ccc(CN(C(=O)c2cnccn2)C(C(=O)Nc2ccc(F)cc2)c2ccccc2)cc1 (stereo unspecified)	–	–	62.3	–	–	–	–
COCC(=O)NC1CCN(C(=O)NCc2ccccc2)CC1	·	–	–	–	–	–	·
Cc1ccc2cc(C)c(Sc3nnnn3-c3ccccc3)nc2c1	·	–	60.3	–	–	–	–
COC(=O)c1sccc1NC(=O)CC1C(=O)NCCN1C(=O)c1ccc(F)cc1 (stereo unspecified)	–	·	·	–	–	·	·
CC[n+]1c(C)sc2c(C)cc(C)cc21	–	–	69	–	–	–	–
CC(C)N=C(Nc1ccccc1)c1cccnc1	·	–	–	–	–	–	·
O=S(=O)(/N=C(/Nc1ccc(F)c(F)c1F)c1ccccc1)c1ccccc1	·	–	89	–	–	–	–
FC(F)(F)c1ccc(C2NCCc3sccc32)cc1 (stereo unspecified)	–	–	93.4	–	–	–	–
Cc1ncsc1CCSc1nc2ccccc2c(=O)n1C	–	–	–	–	–	–	·
Nc1nonc1C(=O)N/N=C/c1cccc([N+](=O)[O-])c1	–	–	54	–	–	–	–
CCOC(=O)N1CCN(C(=O)Nc2ccc(Cl)cc2Cl)CC1	·	–	–	–	–	–	·
Cc1[nH]c2ccccc2c1/C=N/NC(=O)c1cccc([N+](=O)[O-])c1	–	–	–	–	–	–	·
C/C(=N\O)C(=O)C(CN1CCCCC1)CN1CCCCC1	·	–	78	–	–	–	–
COC(=O)c1ccc(OCC(=O)c2ccccc2OC)cc1	·	–	–	–	–	–	·
CCOCCCn1c(=NC(=O)c2cccs2)c(C#N)cc2c(=O)n3ccccc3nc21	–	·	·	–	–	·	·
CN1CCCC1CCNC1C2CC3CC(C2)CC1C3 (stereo unspecified)	–	–	53	–	–	–	–
Cc1nnc(C)c2c(C)n(C(c3ccccc3)c3ccccc3)c(C)c12	–	–	100	–	–	–	–
CCOc1ccccc1N(C(=O)c1ccccc1Cl)C1=NC(C)(C)CS1	–	–	–	–	–	–	·
NNC(=O)COc1ccc(C(F)(F)F)cc1	–	–	–	–	–	–	·
CCC(=O)NNc1nc2c(C)cc(C)cc2s1	–	–	–	–	–	–	·
Cc1ccc(-c2cc(-c3n[nH]c(=S)o3)c3ccccc3n2)cc1	–	–	56	–	–	–	–
CCn1c(Cc2ccccc2)nnc1SCC(=O)Nc1ccccc1O	–	–	–	–	–	–	·
CN1CCCN(C2C3CC4CC(C3)CC2C4)CC1 (stereo unspecified)	·	–	52.5	–	–	–	–
COc1cccc(C(=O)Nc2ccccc2OC(F)(F)F)c1	–	–	–	–	–	–	·
SMILES	b-catenin transl	MT stabilize HCS	Lmaj promast	Dynein transport	CHOP inh	Autophagy HCS	L major 1uM
COc1ccc(CN2CCNC(=O)C2CC(=O)N(C)Cc2ccon2)c(OC)c1 (stereo unspecified)	–	–	–	–	–	–	·
C=CC[n+]1c(-c2ccccc2)csc1NC(C)(C)C	–	–	–	–	–	–	·
Cc1nn(C)c(C)c1/C=N/N=C1\CCC2C3CCc4cc(O)ccc4C3CCC12C (stereo unspecified)	–	–	98	–	–	–	–
Cc1ccccc1Cn1nc(C)c(NC(=O)c2noc3c2CC(C(C)(C)C)CC3)c1C (stereo unspecified)	–	–	–	–	–	–	·
CCOC(=O)N1CCN(S(=O)(=O)c2cc(C)c(C)cc2C)CC1	–	–	–	–	–	–	·
O=C(/C=C1\SC(=O)N(CC(=O)Nc2ccc(Cl)cc2)C1=O)Nc1ccc(F)cc1	–	–	–	–	–	–	·
C/C(=N\NC(=O)c1c[nH]c2ccccc12)c1ccc(C)o1	·	–	53.5	–	–	–	–
Cc1ccc(C)c(OCC(=O)NCC(C)C)c1C	–	–	–	–	–	–	·
CCN1C(=O)N(c2cccc3ccccc23)C(C)=CC1(C)C	–	–	51	–	–	–	–
Cc1occc1-c1nc(-c2ccccn2)no1	–	–	–	–	–	–	·
Cc1cccc(NCCC(=O)c2ccc(Br)cc2)c1	–	–	54	–	–	–	–
CN(c1ccccc1)P(=O)(N(C)c1ccccc1)N(C)c1ccccc1	–	–	98	–	–	–	–
Cc1ccc(/C=C/S(=O)(=O)NCC(=O)OCC(=O)N2CC(=O)Nc3ccccc32)cc1	–	·	·	–	–	·	·
CC1CCCCC1NC(=O)C1CC=CCC1C(=O)O (stereo unspecified)	·	–	54.6	–	–	–	–
Cc1nc(C)c(CCNC(=O)c2ccccc2Br)s1	–	–	–	–	–	–	·
CC(=O)c1ccc(-n2c(SCC(=O)c3c[nH]c4ccccc34)nc3ccccc3c2=O)cc1	–	–	–	–	–	–	·
CCCS(=O)(=O)c1c(S(=O)(=O)CCC)c2c3ccccc3ccn2c1C(=O)OC	–	–	82	–	–	–	–
O=c1cc(-c2ccccc2)[nH]c2cc(Cl)ccc12	·	–	–	–	–	–	·
Cc1noc(C)c1C(=O)Nc1sc2c(c1C(N)=O)CCC2	–	–	–	–	–	–	·
Cc1noc(C)c1C(c1ccccc1)S(=O)(=O)c1ccccc1 (stereo unspecified)	–	–	85	–	–	–	–
CSc1nnc(-c2cc(-c3ccc(C)cc3)nc3ccccc23)o1	·	–	64	–	–	–	–
CC(C)CC(C(=O)NC(C)(C)C)N(CC1CCCO1)C(=O)c1snc(C(N)=O)c1N (stereo unspecified)	–	–	–	–	–	–	·
Cn1c(=O)c2nc(-c3ccccc3)oc2c2ccccc21	–	–	91.8	–	–	–	72.3
O=C1C2ON(c3ccc(Br)cc3)C(c3cccnc3)C2C(=O)N1C1CCCCC1 (stereo unspecified)	–	–	85.1	–	–	–	72.3
Cc1[nH]c2c(Cl)cccc2c(=O)c1CN1CCCC1	·	–	100.0	–	–	–	92.8
COC(=O)c1c(NC(=O)CCC(=O)O)sc2c1CCCCC2	·	–	–	–	–	–	·
COc1cccc(/C=N/NC(=O)c2ccc(-c3ccccc3)cc2)c1O	·	–	99.8	–	–	–	–
C=CCCCCCCCCC(=O)NN	–	–	–	–	–	–	·
Cc1c(-c2ccccc2)c(P(=O)(N2CCOCC2)N2CCOCC2)c2ccccn12	–	–	55	–	–	–	–
COc1ccc(CSC2=NCCN2)cc1Cl	·	–	99	–	–	–	–

Source: PubChem
